Values joined by “and” are separate entries in the source; they are usually repeats but may differ in a detail not shown here. Equal values may be shown once.
Key:
[1] = target: T1, Hemoglobin HbA (Homo sapiens) (UniProt P69905+P68871); test: Oxygen pressure in mmHg at which the […] hemoglobin solution (in presence of 10 mM compound) was 50% saturated with oxygen.; format: protein-complex assay
Method in brief: (§1)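 Purified HbA from washed, lysed erythrocytes (DEAE-Sephacel, pH 8.4 Tris elution), exchanged into 50 mM HEPES pH 7.4. Stock Hb 5.4 mM mixed 1:1 with 20 mM compound in HEPES, giving final 2.7 mM Hb and 10 mM compound (about 4:1). Control is Hb mixed with buffer alone. Oxygen dissociation curves recorded on a Hem-O-Scan analyzer. P50 in mmHg at 50% saturation.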

[2] = target: T1, Hemoglobin HbA (Homo sapiens); test: Oxygen pressure in mmHg at which the control hemoglobin solution (no compound) was 50% saturated with oxygen.; format: protein-complex assay; method in brief: as §1
[3] = Dose-response study in whole blood at a concentration of 2.0 mM; format: tissue-based
Method in brief: (§2)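 Fresh heparinized whole blood mixed 1:1 with test compound in isosmotic 50 mM HEPES pH 7.4 containing 140 mM NaCl and 10 mM glucose. Hb after addition approximately 1.25 mM. Oxygen dissociation curves recorded on a Hem-O-Scan analyzer. P50 with compound divided by P50 of control.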

[4] = Dose-response study in whole blood at a concentration of 10.0 mM; format: tissue-based; method in brief: as §2
[5] = Dose-response study in whole blood at a concentration of 4.0 mM; format: tissue-based; method in brief: as §2
[6] = Dose-response study in whole blood at a concentration of 1.0 mM; format: tissue-based; method in brief: as §2
[7] = Dose-response study in whole blood at a concentration of 0.5 mM; format: tissue-based; method in brief: as §2

T1 sequence (P68871 2-147 partner limits assumed): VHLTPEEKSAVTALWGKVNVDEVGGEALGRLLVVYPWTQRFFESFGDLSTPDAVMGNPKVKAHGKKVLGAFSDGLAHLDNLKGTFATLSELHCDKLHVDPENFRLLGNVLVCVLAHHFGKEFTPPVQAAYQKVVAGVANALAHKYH
T1 sequence (P69905 2-142 limits assumed): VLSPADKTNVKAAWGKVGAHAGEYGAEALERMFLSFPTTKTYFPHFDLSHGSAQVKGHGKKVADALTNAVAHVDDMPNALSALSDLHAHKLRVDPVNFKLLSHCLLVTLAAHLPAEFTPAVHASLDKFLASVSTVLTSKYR

## CC(C)(Oc1ccc(CNC(=O)c2cc(Cl)cc(Cl)c2)cc1)C(=O)O
[1]
  P50d: 48.5 mmHg and 47 mmHg and 46 mmHg
[2]
  P50c: 19 mmHg

## CC(C)(Oc1ccc(CC(=O)Nc2ccc(F)cc2)cc1)C(=O)O
[1]
  P50d: 52 mmHg and 44 mmHg
[2]
  P50c: 20 mmHg and 17.5 mmHg

## Cc1ccc(NC(=O)Cc2ccc(OC(C)(C)C(=O)O)cc2)cc1
[1]
  P50d: 40 mmHg and 41 mmHg
[2]
  P50c: 15 mmHg

## CC(C)(Oc1ccc(CCNC(=O)c2ccccc2)cc1)C(=O)O
[1]
  P50d: 32 mmHg
[2]
  P50c: 18 mmHg

## CC(C)(Oc1ccc(CC(=O)Nc2ccc(Cl)cc2)cc1)C(=O)O
[1]
  P50d: 52 mmHg [middle of 4 runs]
[2]
  P50c: 15.5 mmHg and 19 mmHg and 18.5 mmHg (2×)

## CC(C)(Oc1ccc(CC(=O)Nc2ccccc2)cc1)C(=O)O
[1]
  P50d: 63 mmHg and 54 mmHg
[2]
  P50c: 20.5 mmHg and 19 mmHg

## Cc1cc(C)cc(NC(=O)Cc2ccc(OC(C)(C)C(=O)O)cc2)c1
[1]
  P50d: 75.5 mmHg and 76.5 mmHg and 78 mmHg
[3]
  P50d/P50c: 1.93
[4]
  P50d/P50c: 3
[5]
  P50d/P50c: 2.61
[6]
  P50d/P50c: 1.53
[7]
  P50d/P50c: 1.07
[2]
  P50c: 19 mmHg and 19.2 mmHg (2×)

## CC(C)(Oc1ccc(CC(=O)Nc2ccc(Cl)c(Cl)c2)cc1)C(=O)O
[1]
  P50d: 65 mmHg
[2]
  P50c: 18.2 mmHg and 18 mmHg

## CC(C)(Oc1ccc(CNC(=O)c2ccccc2Cl)cc1)C(=O)O
[1]
  P50d: 28 mmHg
[2]
  P50c: 19 mmHg

## CC(C)(Oc1ccc(NC(=O)Nc2cc(Cl)cc(Cl)c2)cc1)C(=O)O
[1]
  P50d: 44 mmHg and 65 mmHg and 63 mmHg
[3]
  P50d/P50c: 1.7
[4]
  P50d/P50c: 2.25
[5]
  P50d/P50c: 1.84
[6]
  P50d/P50c: 1.15
[7]
  P50d/P50c: 0.96
[2]
  P50c: 11.8 mmHg and 18 mmHg (2×)

## CC(C)(Oc1ccc(CCNC(=O)c2ccc(Cl)cc2)cc1)C(=O)O
[1]
  P50d: 31 mmHg [middle of 4 runs]
[2]
  P50c: 18 mmHg and 17 mmHg (2×) and 18.5 mmHg

## CC(C)c1ccc(NC(=O)Cc2ccc(OC(C)(C)C(=O)O)cc2)cc1
[1]
  P50d: 57 mmHg and 56.5 mmHg and 57.8 mmHg
[2]
  P50c: 19.5 mmHg and 19 mmHg (2×)

## CC(C)(Oc1ccc(NC(=O)Cc2ccccc2)cc1)C(=O)O
[1]
  P50d: 35 mmHg
[2]
  P50c: 19.5 mmHg

## CC(C)(Oc1ccc(NC(=O)Nc2ccc(Cl)c(Cl)c2)cc1)C(=O)O
[1]
  P50d: 32 mmHg
[2]
  P50c: 18 mmHg

## CC(C)(Oc1ccc(CNC(=O)c2ccc(Cl)cc2)cc1)C(=O)O
[1]
  P50d: 48 mmHg (2×) and 49 mmHg
[2]
  P50c: 19 mmHg (2×) and 18 mmHg

## CC(C)(Oc1ccc(CC(=O)Nc2c(Cl)cccc2Cl)cc1)C(=O)O
[1]
  P50d: 34 mmHg and 35 mmHg
[2]
  P50c: 18 mmHg

## CC(C)(Oc1ccc(NC(=O)Nc2cc(Cl)c(Cl)c(Cl)c2)cc1)C(=O)O
[1]
  P50d: 48 mmHg and 35 mmHg and 36 mmHg
[2]
  P50c: 18 mmHg and 14 mmHg (2×)

## CC(C)(Oc1ccc(CNC(=O)c2ccccc2)cc1)C(=O)O
[1]
  P50d: 35 mmHg and 35.5 mmHg
[2]
  P50c: 18 mmHg and 19 mmHg

## CC(C)(Oc1ccc(CNC(=O)c2ccc(Cl)c(Cl)c2)cc1)C(=O)O
[1]
  P50d: 38.5 mmHg and 40 mmHg
[2]
  P50c: 19 mmHg and 18 mmHg

## CC(C)(Oc1ccc(CC(=O)Nc2cc(Cl)c(Cl)c(Cl)c2)cc1)C(=O)O
[1]
  P50d: 37 mmHg and 60 mmHg and 63 mmHg
[2]
  P50c: 12 mmHg and 19 mmHg (2×)

## CC(C)(Oc1ccc(CNC(=O)c2cccc(Cl)c2)cc1)C(=O)O
[1]
  P50d: 37 mmHg
[2]
  P50c: 18 mmHg and 19 mmHg

## CC(C)(Oc1ccc(CC(=O)Nc2ccc(C(F)(F)F)cc2)cc1)C(=O)O
[1]
  P50d: 44 mmHg [middle of 4 runs]
[2]
  P50c: 20 mmHg and 17.5 mmHg (2×) and 18 mmHg

## CC(C)(Oc1ccc(CNC(=O)c2cc(Cl)c(Cl)c(Cl)c2)cc1)C(=O)O
[2]
  P50c: 19 mmHg (2×) and 11.5 mmHg

## CC(C)(Oc1ccc(NC(=O)Cc2ccc(Cl)cc2)cc1)C(=O)O
[1]
  P50d: 44 mmHg [middle of 5 runs]
[2]
  P50c: 19 mmHg (4×) and 21 mmHg

## CC(C)(Oc1ccc(CC(=O)Nc2cc(Cl)cc(Cl)c2)cc1)C(=O)O
[1]
  P50d: 47 mmHg [middle of 5 runs]
[3]
  P50d/P50c: 2
[4]
  P50d/P50c: 2.93
[5]
  P50d/P50c: 2.72
[6]
  P50d/P50c: 1.52
[7]
  P50d/P50c: 1.09
[2]
  P50c: 10.3 mmHg and 11 mmHg (2×) and 19.2 mmHg (2×)

Reference: ChEMBL document CHEMBL1125253, “Allosteric modifiers of hemoglobin. 1. Design, synthesis, testing, and structure-allosteric activity relationship of novel hemoglobin oxygen affinity decreasing agents” (J Med Chem, 1991)
